Tests used:
[1] = target: Histone deacetylase 5 (Homo sapiens, UniProt Q9UQL6); assay: Inhibition of C-terminal His6x-tagged recombinant human HDAC5 (657 to 1123) expressed in baculovirus using acetyl-Lys(trifluoroacetyl)-AMC as substrate after 1 hr by fluorescence plate reader analysis
[2] = target: T1, Protein deacetylase HDAC6 (Homo sapiens) (UniProt Q9UBN7); assay: Inhibition of HDAC6 in human HeLa cells using acetyl tubulin as substrate assessed as Ac-Lys accumulation in nuclear histones at 20 uM after 24 hrs by immunofluorescence assay relative to control
T1 sequence (whole entry): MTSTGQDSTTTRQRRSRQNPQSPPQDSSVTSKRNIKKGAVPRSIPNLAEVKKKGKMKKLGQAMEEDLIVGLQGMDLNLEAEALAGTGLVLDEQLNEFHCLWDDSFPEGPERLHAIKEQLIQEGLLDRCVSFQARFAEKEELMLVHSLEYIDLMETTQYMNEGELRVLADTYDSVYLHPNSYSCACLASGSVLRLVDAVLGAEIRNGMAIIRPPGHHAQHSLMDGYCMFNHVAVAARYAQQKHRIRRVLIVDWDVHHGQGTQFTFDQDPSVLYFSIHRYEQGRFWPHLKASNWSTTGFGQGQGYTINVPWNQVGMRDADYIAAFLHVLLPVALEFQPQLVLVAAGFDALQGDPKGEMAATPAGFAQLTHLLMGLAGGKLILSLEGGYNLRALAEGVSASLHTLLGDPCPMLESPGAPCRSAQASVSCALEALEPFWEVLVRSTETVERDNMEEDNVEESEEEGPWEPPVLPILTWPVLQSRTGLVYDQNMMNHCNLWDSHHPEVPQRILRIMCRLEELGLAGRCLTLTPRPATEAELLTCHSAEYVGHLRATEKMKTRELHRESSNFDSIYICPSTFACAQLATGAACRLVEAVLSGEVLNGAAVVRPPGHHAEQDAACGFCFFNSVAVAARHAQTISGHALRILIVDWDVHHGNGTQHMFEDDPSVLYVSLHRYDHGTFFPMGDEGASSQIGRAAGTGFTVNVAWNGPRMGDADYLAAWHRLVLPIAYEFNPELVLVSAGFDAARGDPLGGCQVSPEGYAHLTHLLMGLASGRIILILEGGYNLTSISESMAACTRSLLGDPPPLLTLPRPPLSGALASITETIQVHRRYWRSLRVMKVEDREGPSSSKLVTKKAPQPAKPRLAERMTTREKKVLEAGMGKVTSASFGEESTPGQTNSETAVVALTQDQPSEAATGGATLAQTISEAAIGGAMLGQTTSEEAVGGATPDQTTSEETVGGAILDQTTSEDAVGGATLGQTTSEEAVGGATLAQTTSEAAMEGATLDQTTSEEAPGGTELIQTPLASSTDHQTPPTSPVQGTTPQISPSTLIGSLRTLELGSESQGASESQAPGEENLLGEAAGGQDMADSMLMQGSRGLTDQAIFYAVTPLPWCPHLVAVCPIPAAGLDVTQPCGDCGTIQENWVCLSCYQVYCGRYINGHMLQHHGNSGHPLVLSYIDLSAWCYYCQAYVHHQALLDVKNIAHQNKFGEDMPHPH

[3] = Kinetic solubility of the compound in potassium phosphate buffer at pH 6.8 by turbidometric analysis; format: physicochemical; conditions: read-out: Kinetic_solubility
[4] = target: T2, Histone deacetylase 8 (Homo sapiens, UniProt Q9BY41); assay: Inhibition of full length C-terminal His6x-tagged recombinant human HDAC8 expressed in baculovirus using Arg-His-Lys(Ac)-Lys(Ac) as substrate after 1 hr by fluorescence plate reader analysis
T2 sequence (Q9BY41 whole entry): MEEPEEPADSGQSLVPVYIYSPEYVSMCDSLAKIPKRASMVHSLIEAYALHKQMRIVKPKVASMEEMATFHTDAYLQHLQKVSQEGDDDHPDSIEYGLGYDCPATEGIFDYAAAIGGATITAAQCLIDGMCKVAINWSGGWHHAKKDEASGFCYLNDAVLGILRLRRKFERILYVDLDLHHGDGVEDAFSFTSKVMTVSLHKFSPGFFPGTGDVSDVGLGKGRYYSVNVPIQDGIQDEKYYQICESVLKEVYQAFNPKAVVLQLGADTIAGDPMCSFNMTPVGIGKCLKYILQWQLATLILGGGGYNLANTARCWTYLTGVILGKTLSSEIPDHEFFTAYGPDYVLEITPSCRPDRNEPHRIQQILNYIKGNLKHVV

[5] = target: T3, Polyamine deacetylase HDAC10 (Homo sapiens, UniProt Q969S8); assay: Inhibition of N-terminal GST-tagged recombinant human HDAC10 (1 to 481) expressed in baculovirus using Arg-His-Lys-Lys (Ac) as substrate after 1 hr by fluorescence plate reader analysis
T3 sequence (Q969S8 whole entry): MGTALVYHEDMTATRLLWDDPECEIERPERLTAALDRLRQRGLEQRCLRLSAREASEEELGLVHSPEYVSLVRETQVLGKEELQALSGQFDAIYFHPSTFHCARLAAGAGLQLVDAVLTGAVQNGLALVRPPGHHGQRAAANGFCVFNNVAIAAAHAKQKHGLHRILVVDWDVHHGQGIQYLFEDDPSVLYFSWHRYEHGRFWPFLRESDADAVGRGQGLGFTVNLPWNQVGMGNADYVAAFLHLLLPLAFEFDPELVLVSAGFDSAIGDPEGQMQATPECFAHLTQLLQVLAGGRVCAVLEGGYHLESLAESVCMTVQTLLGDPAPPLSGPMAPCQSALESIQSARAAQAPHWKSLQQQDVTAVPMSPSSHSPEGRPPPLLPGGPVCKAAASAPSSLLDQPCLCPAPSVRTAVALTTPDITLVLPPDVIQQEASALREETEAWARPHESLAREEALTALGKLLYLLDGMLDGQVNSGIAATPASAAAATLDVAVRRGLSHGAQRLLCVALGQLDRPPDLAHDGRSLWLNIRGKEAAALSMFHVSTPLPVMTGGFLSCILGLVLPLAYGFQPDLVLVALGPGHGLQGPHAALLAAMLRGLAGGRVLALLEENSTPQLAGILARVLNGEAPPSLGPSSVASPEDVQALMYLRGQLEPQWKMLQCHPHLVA

[6] = target: Histone deacetylase 3 (Homo sapiens, UniProt O15379); assay: Inhibition of full length C-terminal His6x-tagged recombinant human HDAC3 expressed in baculovirus using Arg-His-Lys-Lys (Ac) as substrate after 2 hrs by fluorescence plate reader analysis
Chain of Histone deacetylase 3 (O15379 whole entry): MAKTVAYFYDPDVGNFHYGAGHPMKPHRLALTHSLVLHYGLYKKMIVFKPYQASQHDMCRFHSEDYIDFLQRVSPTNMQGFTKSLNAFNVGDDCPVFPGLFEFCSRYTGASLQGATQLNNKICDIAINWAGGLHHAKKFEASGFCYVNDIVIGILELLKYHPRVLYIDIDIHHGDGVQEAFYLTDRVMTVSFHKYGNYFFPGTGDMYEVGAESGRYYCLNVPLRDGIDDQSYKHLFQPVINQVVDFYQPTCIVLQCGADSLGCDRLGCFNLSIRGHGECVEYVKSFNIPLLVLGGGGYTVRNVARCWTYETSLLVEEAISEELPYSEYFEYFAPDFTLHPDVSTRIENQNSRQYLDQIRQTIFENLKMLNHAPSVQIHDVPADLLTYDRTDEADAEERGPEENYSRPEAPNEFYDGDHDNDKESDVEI

[7] = Selectivity ratio of IC50 for HDAC1/2 in human HeLa cell nuclear extract to IC50 for N-terminal GST-tagged recombinant HDAC6 (unknown origin); format: cell-based
Outline: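 HDAC6 leg: 1 nM GST-HDAC6 with 8 μM Ac-Arg-Gly-Lys(Ac)-AMC. Nuclear-extract leg: 30 μg/mL HeLa nuclear extract (mainly HDAC1/2) with 20 μM of the same substrate in 50 mM Tris-Cl, 137 mM NaCl, 2.7 mM KCl, 1 mM MgCl2, pH 8.0.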

[8] = organism: Homo sapiens; assay: Selectivity ratio of IC50 for full length C-terminal His6x-tagged recombinant human HDAC8 to IC50 for N-terminal GST-tagged recombinant HDAC6 (unknown origin)

Chain of Histone deacetylase 5 (Q9UQL6 whole entry): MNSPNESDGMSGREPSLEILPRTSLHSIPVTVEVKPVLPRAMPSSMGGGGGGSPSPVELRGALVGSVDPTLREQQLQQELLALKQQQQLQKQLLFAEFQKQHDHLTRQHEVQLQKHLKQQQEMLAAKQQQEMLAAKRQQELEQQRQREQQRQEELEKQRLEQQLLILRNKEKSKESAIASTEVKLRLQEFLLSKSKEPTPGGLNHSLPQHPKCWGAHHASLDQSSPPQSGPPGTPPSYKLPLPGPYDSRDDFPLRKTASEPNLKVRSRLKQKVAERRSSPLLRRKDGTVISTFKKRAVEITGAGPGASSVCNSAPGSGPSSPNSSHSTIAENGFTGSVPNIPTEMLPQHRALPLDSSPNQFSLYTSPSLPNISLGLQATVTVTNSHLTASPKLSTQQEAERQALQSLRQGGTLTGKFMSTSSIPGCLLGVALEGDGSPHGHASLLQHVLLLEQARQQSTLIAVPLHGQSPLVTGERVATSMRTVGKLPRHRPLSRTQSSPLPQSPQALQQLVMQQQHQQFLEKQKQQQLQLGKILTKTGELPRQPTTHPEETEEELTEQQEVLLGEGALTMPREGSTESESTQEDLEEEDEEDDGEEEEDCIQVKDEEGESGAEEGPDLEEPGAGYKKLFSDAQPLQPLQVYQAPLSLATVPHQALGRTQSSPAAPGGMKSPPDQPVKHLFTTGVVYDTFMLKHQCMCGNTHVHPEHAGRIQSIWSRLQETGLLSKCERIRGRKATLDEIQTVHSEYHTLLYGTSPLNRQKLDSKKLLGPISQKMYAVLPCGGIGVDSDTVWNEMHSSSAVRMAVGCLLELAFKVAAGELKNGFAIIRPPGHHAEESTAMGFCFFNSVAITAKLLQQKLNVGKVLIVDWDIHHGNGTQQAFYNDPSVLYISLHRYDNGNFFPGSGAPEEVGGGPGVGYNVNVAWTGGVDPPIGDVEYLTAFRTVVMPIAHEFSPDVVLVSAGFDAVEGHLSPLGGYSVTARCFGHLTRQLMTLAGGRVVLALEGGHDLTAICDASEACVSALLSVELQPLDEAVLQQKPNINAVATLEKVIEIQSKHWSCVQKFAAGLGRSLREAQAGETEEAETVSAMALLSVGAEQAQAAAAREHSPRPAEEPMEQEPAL

Row | SMILES | IC50 [1] | inhibition [2] | solubility kinetic [3] | IC50 [4] | IC50 [5] | IC50 [6] | Ratio IC50 [7] | Ratio IC50 [8]
1 | Cn1cccc1C(=O)N1CCc2cc(C(=O)NO)ccc2C1 | > 50 µM | < 20% | > 200 µM | 2.1 µM | > 50 µM | 46 µM | 500 | –
2 | CC(C)(C)C(=O)N1Cc2ccc(C(=O)NO)cc2C1 | > 50 µM | < 20% | > 200 µM | 1.3 µM | > 50 µM | > 50 µM | 340 | 40
3 | CC(C)(C)C(=O)N1CCc2cc(C(=O)NO)ccc2C1 | > 50 µM | < 20% | > 200 µM | 2.1 µM | > 50 µM | > 50 µM | 1500 | 40
4 | Cn1cccc1C(=O)NCc1ccc(C(=O)NO)cc1 | 3.3 µM | < 20% | > 200 µM | 0.69 µM | 3.7 µM | 4.5 µM | 115 | 40
5 | Cn1cccc1C(=O)N1Cc2ccc(C(=O)NO)cc2C1 | > 50 µM | < 20% | > 200 µM | 1.3 µM | > 50 µM | > 50 µM | 690 | 40
6 | Cn1cccc1C(=O)N1CCCc2cc(C(=O)NO)ccc2C1 | > 50 µM | < 20% | > 200 µM | 0.89 µM | > 50 µM | > 50 µM | > 380 | 40

Source: ChEMBL document CHEMBL2429834, “Potent histone deacetylase inhibitors derived from 4-(aminomethyl)-N-hydroxybenzamide with high selectivity for the HDAC6 isoform” (J Med Chem, 2013)
